Assay results published in publication PMC3821033 (FEBS Open Bio, 2013).
Each block holds one compound with its values, some of them ahead of it.

Columns and labels:
Format in all cases: biochemical
LDHA [1] = target: T1, LDHA (Lactococcus cremoris, UniProt A2RKA4); experiment: inhibition of NADH-coupled activity; settings: inhibitor; both reaction directions; 1 mM FBP, pH 7.0, 30 °C
T1 sequence (A2RKA4 1-325): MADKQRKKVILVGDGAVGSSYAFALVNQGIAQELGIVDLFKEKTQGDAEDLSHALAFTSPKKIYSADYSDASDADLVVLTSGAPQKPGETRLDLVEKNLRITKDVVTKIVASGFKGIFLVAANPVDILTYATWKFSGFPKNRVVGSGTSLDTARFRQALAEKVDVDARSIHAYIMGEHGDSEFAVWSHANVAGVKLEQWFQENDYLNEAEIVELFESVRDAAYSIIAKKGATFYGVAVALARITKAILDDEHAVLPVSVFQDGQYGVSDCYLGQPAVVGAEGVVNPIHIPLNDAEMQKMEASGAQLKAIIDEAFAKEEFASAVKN

LDHA [2] = target: T1, LDHA; experiment: inhibition of NADH-coupled activity; settings: read-out: % remaining rate at 8 mM
LDHA [3] = target: T1, LDHA; experiment: activation of NADH-coupled activity; settings: 200 µM, allosteric activator, Tris-maleate pH 7.0, 30 °C
Procedure, shortened: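 Recombinant His-tagged LDHA from L. lactis MG1363, expressed in E. coli Transetta (DE3) (0.5 mM IPTG, 30 °C, 4 h) and purified on Ni-NTA with imidazole elution. Pyruvate reduction was followed spectrophotometrically as the decrease in NADH absorbance at 340 or 380 nm, at 30 °C in 100 mM Tris–maleate pH 7.0, with about 40–200 ng/ml enzyme; 1 unit = 1 μmol/min.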

FNI = target: T2, FNI (Lactococcus cremoris, UniProt A2RID7); experiment: 1H NMR of product after […] h; settings: 5 mM MgCl2, 10 μM FMN, 5 mM NADH, 2 mM DTT, pH 7.0, 30 °C
T2 sequence (A2RID7 1-349): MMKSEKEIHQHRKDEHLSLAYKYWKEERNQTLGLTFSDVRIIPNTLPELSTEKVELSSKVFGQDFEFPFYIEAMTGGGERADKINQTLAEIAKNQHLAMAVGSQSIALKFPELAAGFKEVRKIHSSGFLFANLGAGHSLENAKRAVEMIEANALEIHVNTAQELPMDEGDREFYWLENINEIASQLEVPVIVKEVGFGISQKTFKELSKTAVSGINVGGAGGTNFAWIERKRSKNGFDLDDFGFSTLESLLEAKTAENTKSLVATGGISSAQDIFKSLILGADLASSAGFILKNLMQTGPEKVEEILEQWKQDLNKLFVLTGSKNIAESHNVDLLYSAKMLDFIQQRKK

Structure (SMILES): Nc1ncnc2c1ncn2[C@@H]1O[C@H](COP(=O)(O)OP(=O)(O)O)[C@@H](O)[C@H]1O [ADP]
- inhibition of NADH-coupled activity (LDHA [1]): ADP was shown to be a more severe inhibitor

- remaining activity at 8000 µM (LDHA [2]): > 80%
Structure (SMILES): Nc1ncnc2c1ncn2[C@@H]1O[C@H](COP(=O)(O)OP(=O)(O)OP(=O)(O)O)[C@@H](O)[C@H]1O [ATP]

- Pyruvate reduction (%) (LDHA [3]): 66 ± 4.7%
Structure (SMILES): O=P(O)(O)OC[C@H]1OC(O)(COP(=O)(O)O)[C@@H](O)[C@@H]1O (some centres unmarked) [FBP]

Structure (SMILES): C=C(C)CCOP(=O)(O)OP(=O)(O)O [IPP]
- 1H NMR of product after 15 h (FNI): conversion of IPP to dimethylallyl diphosphate was observed

Structure (SMILES): CC(C)=CCOP(=O)(O)OP(=O)(O)O [dimethylallyl diphosphate]
- 1H NMR of product after 15 h (FNI): appearance of signals for dimethylallyl diphosphate
